The values that follow come from ChEMBL document CHEMBL2203173 (J Med Chem, 2012).

The subject of data set [1] is Mus musculus. The experiment in a line: Cardiotoxicity in BALB/c nu/nu mouse xenografted with human DMS53 cells at 6 mg/kg, iv administered for 5 days a week measured after 21 days. The class given is toxicity, organism-based, DMS-53. Particulars: in vivo, 504 h. More on the design: dose 6 mg/kg, route intravenous. In a few lines:
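DMS-53 xenograft nude mice given agents iv by tail vein 5 days/week in 30% propylene glycol/saline for 21 days. At sacrifice, heart sections were stained with Gomori Trichrome to detect fibrosis. Spleen, kidney, liver, heart, lungs and brain were also stained with H&E and Perls' and examined by an independent veterinary pathologist.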
For orientation: In xenograft studies the graft and the host belong to different species.

For data set [2], the system named is Mus musculus. As to the kind of experiment: Toxicity in BALB/c nu/nu mouse xenografted with human DMS53 cells assessed as body weight change at 20 mg/kg, po administered for 3 times a week measured after 20 days. The class given is organism-based, DMS-53. Set-up: dose 20 mg/kg, route oral. Particulars: in vivo, 480 h. In a few lines: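 DMS-53 xenograft nude mice dosed by oral gavage 3 times/week in 30% propylene glycol/saline, with vehicle controls. Average body weight recorded during 20 days of treatment. n = 6–11 mice/condition, mean ± SD.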

Data set [3] has as its system Mus musculus. As to the kind of experiment: Toxicity in BALB/c nu/nu mouse xenografted with human DMS53 cells assessed as change in organ weight at 4 mg/kg, iv administered for 5 days a week measured after 21 days. The class given is organism-based, DMS-53. Conditions: in vivo, 504 h. More on the design: dose 4 mg/kg, route intravenous. In a few lines: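 DMS-53 xenograft-bearing nude mice, treatment started at 100 mm3 tumour volume: iv tail-vein dosing in 30% propylene glycol/saline, 5 days/week for 21 days. Organs were weighed at sacrifice and compared with vehicle-control mice.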

Consider `CCN(C)C(=S)NN=C(c1ccccn1)c1ccccn1.Cl`, for which the Activity entry in data set [1] and in data set [2] was “Non-toxic” each time. Take `CN(C(=S)NN=C(c1ccccn1)c1ccccn1)C1CCCCC1.Cl`: in data set [3], the Activity entry is reported as “Non-toxic”.
